The values below come from ChEMBL document CHEMBL1127309, “A novel and useful descriptor for hydrophobicity, partition coefficient micellar-water, and its application to a QSAR study of antiplatelet agents” (J Med Chem, 1994).

SMILES strings stand for the structures.

For data set [1], the system named is Rattus norvegicus. As to the kind of experiment: Tested for antiplatelet activity in rat by conversion of the original antiplatelet activity data (%) to antiplatelet activity values at 10 umol/kg. The format is functional.
A short description of data set [2]: Retention time at 30 mM. The settings on record: 30000 µM. It is filed as ADME. In a few lines: (§1)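 Reversed-phase HPLC on a C8 column (4.6 × 100 mm, 10 µm) at room temperature (22-25 °C). The mobile phase was Brij35 micelle solution in 10 mM phosphate buffer, pH 4.01, run separately at 25, 30, 35 and 40 mM Brij35. NaNO₃ served as the dead-time marker.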
In data set [3] the test system is Rattus norvegicus. As to the kind of experiment: Tested for inhibitory activity on rat platelet aggregation induced by collagen measured after 1 hr of oral administration of compound (10 mg/kg) in rat. It is filed as functional.
Data set [4] is described as follows: Retention time at 25 mM. The settings on record: 25000 µM. The format is ADME. In a few lines: as §1
A short description of data set [5]: Retention time at 35 mM. The settings on record: 35000 µM. The format is ADME. In a few lines:
as §1

The nature of data set [6]: Retention time at 40 mM. The conditions noted are these: 40000 µM. The format is ADME. The method in brief:
as §1

Data set [7] deals with Rattus norvegicus. As to the kind of experiment: Tested for inhibitory activity on rat platelet aggregation induced by collagen ex vivo measured after 1 hr of oral administration of compound (10 mg/kg) in rat. It is filed as functional.

For the compound `COc1c(-c2nc(C)c(-c3cccnc3)[nH]2)cc2nc(O)[nH]c2c1Cl`, in the data set on Rattus norvegicus [1], the “Log APA” value worked out at 0.79. In addition, the Retention time in data set [2] is listed as 1.301 min; in data set [4], 1.32 min; in data set [5], 1.296 min; in data set [6], 1.289 min. The Inhibition (as a rule, the change of the read-out against control, counted positive when it falls) in the data set on Rattus norvegicus [3] was determined as 17%.
`CNC(=O)Nc1ccccc1-c1nc(C)c(-c2cccnc2)[nH]1`: the “Log APA” value in the data set with Rattus norvegicus [1] is listed as 1.1. In addition, the Retention time in data set [2] is listed as 5.78 min; in data set [4], 6.34 min; in data set [5], 5.35 min; in data set [6], 5 min. Also, the Inhibition with Rattus norvegicus [3] is 46%.
Regarding `CCOc1ccccc1-c1nc(C)c(-c2cccnc2)[nH]1`, the “Log APA” value in the data set with Rattus norvegicus [1] is 1.1. Besides, the Retention time was determined as 5.44 min in data set [2], 6.01 min in data set [4], 5.08 min in data set [5] and 4.77 min in data set [6]. Further, the Inhibition in the data set with Rattus norvegicus [3] amounted to 45%.
In the case of `Cc1[nH]c(-c2ccccc2N)nc1-c1cccnc1`, the “Log APA” value in the data set on Rattus norvegicus [1] is 0.8. Moreover, the Retention time amounted to 3.37 min in data set [2], 3.58 min in data set [4], 3.21 min in data set [5] and 3.07 min in data set [6]. This compound also yielded an Inhibition in the data set on Rattus norvegicus [3] of 25%.
Regarding `COc1c(-c2nc(C)c(-c3cccnc3)[nH]2)ccc2[nH]c(C)nc12`, the “Log APA” value with Rattus norvegicus [1] came out at 0.72. The Retention time in data set [2] was 2.7 min; in data set [4], 2.79 min; in data set [5] it was 2.56 min; in data set [6], 2.43 min. This compound displayed an Inhibition in the data set on Rattus norvegicus [3] of 16%.
As for `COc1c(-c2nc(C)c(-c3cccnc3)[nH]2)cc2nc(C)[nH]c2c1Cl`, the “Log APA” value with Rattus norvegicus [1] is recorded as 1.4. Also, the Retention time in data set [2] came to 4.36 min; in data set [4], 4.69 min; in data set [5], 4.05 min; in data set [6] it was 3.79 min. In the data set with Rattus norvegicus [3], this compound registered an Inhibition of 63%.
As for `Cc1nc2cc(-c3nc(C)c(-c4cccnc4)[nH]3)c(C)cc2[nH]1`, the “Log APA” value in the data set with Rattus norvegicus [1] was determined as 0.74. Also, the Retention time in data set [2] stood at 1.294 min; in data set [4], 1.3 min; in data set [5], 1.28 min; in data set [6], 1.271 min. The compound further came in with an Inhibition with Rattus norvegicus [3] of 18%.
Turning to `COc1cc2c(cc1-c1nc(C)c(-c3cccnc3)[nH]1)nc(O)n2C`, the “Log APA” value with Rattus norvegicus [1] stood at 0.57. Besides, the Retention time was 1.362 min in data set [2], 1.375 min in data set [4], 1.345 min in data set [5] and 1.331 min in data set [6]. The Inhibition in the data set with Rattus norvegicus [3] was 11%.
On to `CSc1ccccc1-c1nc(C)c(-c2cccnc2)[nH]1`, for which the “Log APA” value in the data set with Rattus norvegicus [1] is on record as 0.95. The Retention time in data set [2] was 7.01 min; in data set [4], 7.65 min; in data set [5] it was 6.46 min; in data set [6], 6 min. Moreover, in the data set with Rattus norvegicus [3], the Inhibition came out at 32%.
Consider `Cc1nc2cc(Cl)c(-c3nc(C)c(-c4cccnc4)[nH]3)cc2[nH]1`, for which the “Log APA” value in the data set with Rattus norvegicus [1] was found to be 0.68. The Retention time in data set [2] was 3.41 min; in data set [4], 3.56 min; in data set [5], 3.19 min; in data set [6], 3 min. Further, the Inhibition in the data set on Rattus norvegicus [3] is 15%.
As to `COc1ccccc1-c1nc(C)c(-c2cccnc2)[nH]1`, the “Log APA” value in the data set with Rattus norvegicus [1] is 1.1. The Retention time turned out to be 4.21 min in data set [2], 4.59 min in data set [4], 3.97 min in data set [5] and 3.76 min in data set [6]. This compound also had an Inhibition in the data set on Rattus norvegicus [3] of 49%.
With `COc1c(-c2nc(C)c(-c3cccnc3)[nH]2)cc(Cl)c2[nH]c(CCC(=O)O)nc12`, the “Log APA” value in the data set with Rattus norvegicus [1] stood at 0.4. The Retention time was 3.47 min in data set [2], 3.68 min in data set [4], 3.27 min in data set [5] and 3.1 min in data set [6]. The same compound had an Inhibition in the data set on Rattus norvegicus [3] of 6%.
Regarding `COc1cc(OC)c(-c2nc(C)c(-c3cccnc3)[nH]2)cc1NC(C)=O`, the “Log APA” value in the data set on Rattus norvegicus [1] is recorded as 0.93. Further, the Retention time came out at 2.6 min in data set [2], 2.75 min in data set [4], 2.5 min in data set [5] and 2.41 min in data set [6]. The same compound registered an Inhibition in the data set with Rattus norvegicus [3] of 24%.
For the compound `Cc1ccccc1-c1nc(C)c(-c2cccnc2)[nH]1`, in the data set on Rattus norvegicus [1], the “Log APA” value was determined as 0.18. Moreover, the Retention time in data set [2] is on record as 4.92 min; in data set [4], 5.2 min; in data set [5], 4.64 min; in data set [6], 4.39 min. The compound also returned an Inhibition in the data set on Rattus norvegicus [3] of 6%.
For `COc1cc(NC(C)=O)c([N+](=O)[O-])cc1-c1nc(C)c(-c2cccnc2)[nH]1`, the “Log APA” value in the data set with Rattus norvegicus [1] turned out to be 1.5. The Retention time is 9.08 min in data set [2], 10.35 min in data set [4], 8.08 min in data set [5] and 7.33 min in data set [6]. Also, the Inhibition in the data set with Rattus norvegicus [3] stood at 86%.
On to `COc1c(-c2nc(C)c(-c3cccnc3)[nH]2)cc(Cl)c2[nH]c(C)nc12`, for which, in the data set on Rattus norvegicus [1], the “Log APA” value turned out to be 1.3. The Retention time in data set [2] was 8.14 min; in data set [4], 9.36 min; in data set [5] it was 7.24 min; in data set [6], 6.52 min. In the data set with Rattus norvegicus [3], this compound yielded an Inhibition of 51%.
`COC(=O)Nc1ccccc1-c1nc(C)c(-c2cccnc2)[nH]1` gave an Inhibition with Rattus norvegicus [7] of 73%. Also, the “Log APA” value with Rattus norvegicus [1] is 1.4. Moreover, the Retention time in data set [2] is 7.94 min; in data set [4], 8.79 min; in data set [5], 7.27 min; in data set [6] it was 6.7 min.
Regarding `COc1cc(NC(C)=O)c(Cl)cc1-c1nc(C)c(-c2cccnc2)[nH]1`, the “Log APA” value with Rattus norvegicus [1] came to 1.4. The Retention time in data set [2] was 7.01 min; in data set [4], 7.95 min; in data set [5], 6.32 min; in data set [6] it was 5.78 min. This compound showed an Inhibition with Rattus norvegicus [3] of 65%.
In the case of `Cc1[nH]c(-c2ccccc2Cl)nc1-c1cccnc1`, in the data set on Rattus norvegicus [1], the “Log APA” value came to 0.38. Also, the Retention time in data set [2] was 7.83 min; in data set [4], 8.63 min; in data set [5] it was 7.17 min; in data set [6], 6.64 min. The compound further yielded an Inhibition in the data set on Rattus norvegicus [3] of 9%.
As to `Cc1[nH]c(-c2ccccc2F)nc1-c1cccnc1`, the “Log APA” value in the data set with Rattus norvegicus [1] is listed as 1.4. Further, the Retention time in data set [2] is given as 7.84 min; in data set [4], 8.75 min; in data set [5] it was 7.13 min; in data set [6], 6.57 min. Further, the Inhibition in the data set on Rattus norvegicus [3] is 98%.
On to `CCOC(=O)COc1ccccc1-c1nc(C)c(-c2cccnc2)[nH]1`, for which, in the data set with Rattus norvegicus [1], the “Log APA” value was 0.6. The Retention time was determined as 7.12 min in data set [2], 9.21 min in data set [4], 6.57 min in data set [5] and 6.18 min in data set [6]. The Inhibition in the data set on Rattus norvegicus [3] turned out to be 12%.
In the case of `COc1cc2[nH]c(C)nc2cc1-c1nc(C)c(-c2cccnc2)[nH]1`, in the data set with Rattus norvegicus [1], the “Log APA” value is 0.83. Further, the Retention time in data set [2] is given as 2.16 min; in data set [4] it was 2.23 min; in data set [5], 2.06 min; in data set [6], 1.99 min. The Inhibition in the data set on Rattus norvegicus [3] is 21%.
